Measured values from ChEMBL document CHEMBL3739268, “Structure activity relationships of 4-hydroxy-2-pyridones: A novel class of antituberculosis agents” (Eur J Med Chem, 2015).
≈ marks a conversion by molar mass, not a printed value.

Legend:
[1] = tested on: Mycobacterium tuberculosis; test: Antituberculosis activity against Mycobacterium tuberculosis H37Rv ATCC 27294 after 5 days; assay type: functional; settings: H37Rv ATCC 27294, 120 h
[2] = Solubility of the compound at pH 6.8 after 24 hrs by shake flask method; assay type: physicochemical; settings: buffer
Summary of the method: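 High-throughput equilibrium shake-flask method. DMSO stock evaporated in filter vials, aqueous buffer added, shaken 24 h on an orbital shaker, then filtered with 30 min further shaking. Filtrate analysed by HPLC.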

[3] = Oral bioavailability in mouse at 25 mg/kg; assay type: ADME, organism-based; settings: in vivo
[4] = Inhibition of Mycobacterium tuberculosis InhA
[5] = Intrinsic clearance in mouse liver microsomes; assay type: ADME; settings: read-out: CLH
Summary of the method: (§1)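 Compound depletion in human, mouse or rat liver microsomes, quantified by LC/MS/MS. In vitro half-life and hepatic extraction ratio measured, and metabolic clearance predicted from these.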

[6] = AUC in mouse at 25 mg/kg, po; assay type: ADME, organism-based; settings: in vivo
Summary of the method: (§2)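 Plasma sampled at 0.08–24 h, three mice per time point. Plasma extracted with acetonitrile/methanol/acetic acid and quantified by LC/MS/MS (LLOQ 1–3 ng/mL).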

[7] = Volume of distribution at steady state in mouse at 5 mg/kg, iv; assay type: ADME, organism-based; settings: in vivo, read-out: Vdss
Summary of the method: (§3)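 Mice dosed i.v. at 5 mg/kg (1 mg/mL in 20% 1,2-propanediol, 10% solutol HS15, pH 7.0 buffer). Plasma sampled at 0.02, 0.25, 0.75, 1.5, 3, 8 and 24 h, three mice per time point. Analysed by LC/MS/MS with warfarin as internal standard. Noncompartmental analysis of mean concentration–time profiles.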

[8] = Plasma clearance in mouse at 5 mg/kg, iv; assay type: ADME, organism-based; summary of the method: as §3
[9] = Terminal half life in mouse at 5 mg/kg, iv; assay type: ADME, organism-based; settings: in vivo, read-out: beta t1/2 (converted); summary of the method: as §3
[10] = Tmax in mouse at 25 mg/kg, po; assay type: ADME, organism-based; settings: in vivo; summary of the method: as §2
[11] = tested on: Mycobacterium tuberculosis; test: Antituberculosis activity against Mycobacterium tuberculosis H37Rv infected in mouse assessed as log reduction of CFU in spleen at 100 mg/kg qd for 7 days in a week for 4 weeks; assay type: functional
Summary of the method: (§4)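 Mice infected intranasally with 10³ H37Rv bacilli on day 0; from one week post-infection dosed orally daily, 7 days/week for 4 weeks, in MEPC vehicle (Capmul MCM, Cremophor-RH40, ethanol, 50 mM phosphate pH 6.8). Bacterial load in spleen estimated as log CFU by serial-dilution plating on 7H11 agar; ethambutol positive control.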

[12] = tested on: Mycobacterium tuberculosis; test: Antituberculosis activity against Mycobacterium tuberculosis H37Rv infected in mouse assessed as log reduction of CFU in spleen at 30 mg/kg qd for 7 days in a week for 4 weeks; assay type: functional; summary of the method: as §4
[13] = tested on: Mycobacterium tuberculosis; test: Antituberculosis activity against Mycobacterium tuberculosis H37Rv infected in mouse assessed as log reduction of CFU in lung at 30 mg/kg qd for 7 days in a week for 4 weeks; assay type: functional
Summary of the method: (§5)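 Acute model: mice infected intranasally day 0 with 10³ H37Rv bacilli; oral dosing began one week post-infection, daily 7 days/week (3 or 4 weeks). Oral vehicle was 0.5% Tween 80/0.5% methyl cellulose for the 3-week study and MEPC (Capmul MCM/Cremophor-RH40/ethanol/pH 6.8 phosphate buffer) for the 4-week study. Lungs homogenized, serial-dilution plated on 7H11 agar for CFU; ethambutol positive control.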

[14] = Cmax in mouse at 25 mg/kg, po; assay type: ADME, organism-based; design: dose 25 mg/kg, route oral; settings: in vivo; summary of the method: as §2
[15] = Cytotoxicity against human HepG2 cells; assay type: cell-based
[16] = Intrinsic clearance in human liver microsomes; assay type: ADME; settings: read-out: CLH; summary of the method: as §1
[17] = tested on: Mycobacterium tuberculosis; test: Antituberculosis activity against Mycobacterium tuberculosis H37Rv infected in mouse assessed as log reduction of CFU in lung at 100 mg/kg qd for 7 days in a week for 4 weeks; assay type: functional; summary of the method: as §5
[18] = tested on: Mycobacterium tuberculosis; test: Antituberculosis activity against Mycobacterium tuberculosis H37Rv infected in mouse assessed as log reduction of CFU in lung at 150 mg/kg qd for 7 days in a week for 3 weeks; assay type: functional; summary of the method: as §5
[19] = target: Cytochrome P450 3A4 (Homo sapiens, UniProt P08684); test: Inhibition of CYP3A4 (unknown origin); assay type: ADME
Sequence of Cytochrome P450 3A4 (P08684 whole entry): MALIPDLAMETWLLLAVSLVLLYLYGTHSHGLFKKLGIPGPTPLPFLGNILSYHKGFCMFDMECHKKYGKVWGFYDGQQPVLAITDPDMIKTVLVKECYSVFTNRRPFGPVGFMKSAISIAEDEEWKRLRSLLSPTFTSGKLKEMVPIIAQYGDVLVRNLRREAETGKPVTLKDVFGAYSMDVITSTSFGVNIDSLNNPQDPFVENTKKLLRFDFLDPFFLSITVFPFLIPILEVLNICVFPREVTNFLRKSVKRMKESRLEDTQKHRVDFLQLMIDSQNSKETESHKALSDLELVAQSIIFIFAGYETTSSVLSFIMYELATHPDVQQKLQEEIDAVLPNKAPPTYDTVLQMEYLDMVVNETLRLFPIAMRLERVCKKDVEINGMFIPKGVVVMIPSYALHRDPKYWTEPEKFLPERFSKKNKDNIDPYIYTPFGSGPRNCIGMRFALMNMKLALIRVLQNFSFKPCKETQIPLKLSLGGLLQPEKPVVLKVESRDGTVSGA

[20] = target: Cytochrome P450 2D6 (Homo sapiens, UniProt P10635); test: Inhibition of CYP2D6 (unknown origin); assay type: ADME
Sequence of Cytochrome P450 2D6 (P10635 whole entry): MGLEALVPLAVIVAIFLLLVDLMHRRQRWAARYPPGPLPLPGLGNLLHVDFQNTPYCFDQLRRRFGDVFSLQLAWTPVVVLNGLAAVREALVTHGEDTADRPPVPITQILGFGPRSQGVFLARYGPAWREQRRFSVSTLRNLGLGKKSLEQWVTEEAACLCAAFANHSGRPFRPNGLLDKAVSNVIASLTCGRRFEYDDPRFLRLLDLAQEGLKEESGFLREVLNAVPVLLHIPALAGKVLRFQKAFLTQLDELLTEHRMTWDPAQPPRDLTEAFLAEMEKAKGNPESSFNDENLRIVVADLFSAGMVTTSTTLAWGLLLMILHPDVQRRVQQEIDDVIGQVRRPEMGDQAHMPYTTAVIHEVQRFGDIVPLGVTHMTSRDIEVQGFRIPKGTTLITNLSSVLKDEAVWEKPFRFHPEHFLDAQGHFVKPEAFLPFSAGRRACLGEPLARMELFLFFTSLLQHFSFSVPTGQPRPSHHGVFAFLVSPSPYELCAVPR

[21] = Tmax in mouse at 50 mg/kg, po; assay type: ADME, organism-based; settings: in vivo
[22] = Intrinsic clearance in rat liver microsomes; assay type: ADME; settings: read-out: CLH; summary of the method: as §1
[23] = Cmax in mouse at 50 mg/kg, po; assay type: ADME, organism-based; design: dose 50 mg/kg, route oral; settings: in vivo
[24] = target: Cytochrome P450 2C9 (Homo sapiens, UniProt P11712); test: Inhibition of CYP2C9 (unknown origin); assay type: ADME
Sequence of Cytochrome P450 2C9 (P11712 whole entry): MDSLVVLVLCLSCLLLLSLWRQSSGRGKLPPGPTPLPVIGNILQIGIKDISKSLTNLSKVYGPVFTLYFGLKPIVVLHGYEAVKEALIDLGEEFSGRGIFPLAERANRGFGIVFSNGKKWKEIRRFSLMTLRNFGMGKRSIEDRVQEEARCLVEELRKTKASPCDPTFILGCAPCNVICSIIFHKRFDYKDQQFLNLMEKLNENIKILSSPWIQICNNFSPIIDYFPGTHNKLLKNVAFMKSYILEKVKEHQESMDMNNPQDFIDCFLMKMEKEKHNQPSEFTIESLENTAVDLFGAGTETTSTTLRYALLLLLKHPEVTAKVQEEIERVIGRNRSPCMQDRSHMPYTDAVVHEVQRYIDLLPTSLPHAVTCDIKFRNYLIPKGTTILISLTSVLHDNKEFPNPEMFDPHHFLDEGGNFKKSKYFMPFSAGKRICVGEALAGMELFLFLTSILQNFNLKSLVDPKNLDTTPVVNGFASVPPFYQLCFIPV

[25] = tested on: Mus musculus; test: Oral bioavailability in mouse at 50 mg/kg; assay type: ADME, organism-based; settings: in vivo
[26] = tested on: Mus musculus; test: AUC in mouse at 50 mg/kg, po; assay type: ADME, organism-based; settings: in vivo

Structure (SMILES) | MIC50 [1] [µM] | solubility thermodynamic at 24 h [2] [µM] | further results
CC(C)Cc1cc(O)c(-c2cccc(Cl)c2)c(=O)[nH]1 | 2.67 (≈ 0.742 µg/mL) |  | 
NNC(=O)c1ccncc1 [ISONIAZID] | 0.33 (≈ 0.0453 µg/mL) |  | 
O=c1[nH]c(CC2CCOCC2)cc(O)c1-c1ccccc1 | 10.1 (≈ 2.88 µg/mL) | > 1000 | 
O=c1[nH]c(Cc2ccncc2)cc(O)c1-c1ccccc1 | 6.8 (≈ 1.89 µg/mL) | > 1000 | 
CC(C)Cc1cc(O)c(Cc2ccccc2)c(=O)[nH]1 | > 20 |  | 
O=c1[nH]c(CC2CCCC2)cc(O)c1-c1ccccc1 | 0.92 (≈ 0.248 µg/mL) | 144 (≈ 38.8 µg/mL) | 
O=[N+]([O-])c1cn2c(n1)OC[C@@H](OCc1ccc(OC(F)(F)F)cc1)C2 [PRETOMANID] | 0.4 (≈ 0.144 µg/mL) |  | 
CC1(C)CCC(Cc2cc(O)c(-c3ccccc3)c(=O)[nH]2)CC1 | 0.05 (≈ 0.0156 µg/mL) | 25 (≈ 7.79 µg/mL) | bioavailability [3]: 66%; IC50 [4]: 0.57 µM; microsomal CLint [5]: 45 µL/min/mg; AUC [6]: 65.8 µM·h; Vd [7]: 0.54 L/kg; clearance [8]: 13.6 mL/min/kg; half-life [9]: 1.13 h; Tmax [10]: 6 h; Activity [11]: 2.8 log10CFU; Activity [12]: 2.5 log10CFU; Activity [13]: 1 log10CFU; Cmax [14]: 13.7 µM; CC50 [15]: > 20 µM; microsomal CLint [16]: 59 µL/min/mg; Activity [17]: 1.92 log10CFU
CC(C)Cc1cc(O)c(-c2cccnc2)c(=O)[nH]1 | > 20 |  | 
COc1cc(CC(C)C)[nH]c(=O)c1-c1ccccc1 | > 20 |  | 
O=c1[nH]c(Cc2ccccc2)cc(O)c1-c1ccccc1 | 1.4 (≈ 0.388 µg/mL) | 40 (≈ 11.1 µg/mL) | 
CC(C)Cc1cc(O)c(-c2ccccc2)c(=O)o1 | 13.8 (≈ 3.37 µg/mL) |  | 
O=c1[nH]c(CC2CCC(F)(F)CC2)cc(O)c1-c1ccccc1 | 1.32 (≈ 0.422 µg/mL) | 104 (≈ 33.2 µg/mL) | 
CC(C)Cc1cc(O)c(-c2ccc(Cl)cc2)c(=O)[nH]1 | > 20 |  | 
Cc1cc(O)c(-c2ccccc2)c(=O)[nH]1 | > 20 | > 1000 | 
COc1ccccc1-c1c(O)cc(CC(C)C)[nH]c1=O | > 20 |  | 
CC(C)Cc1cc(O)c(-c2ccccc2)c(=O)n1C | 8.1 (≈ 2.08 µg/mL) |  | 
CC(C)Cc1cc(O)c(-c2ccc(F)cc2)c(=O)[nH]1 | 6.75 (≈ 1.76 µg/mL) |  | 
CC(C)Cc1cc(NS(C)(=O)=O)c(-c2ccccc2)c(=O)[nH]1 | > 20 |  | 
O=c1[nH]c(CC2CCC2)cc(O)c1-c1ccccc1 | 1.19 (≈ 0.304 µg/mL) | 280 (≈ 71.5 µg/mL) | 
CC(C)Cc1cc(O)c(-c2ccncc2)c(=O)[nH]1 | > 20 |  | 

Structure (SMILES) | MIC50 [1] [µM] | solubility thermodynamic at 24 h [2] [µM] | further results
Oc1nc2ccccc2c(O)c1-c1ccccc1 | 13.2 (≈ 3.13 µg/mL) |  | 
CC(C)Cc1cc(O)c(-c2ccccc2)c(=O)n1C(C)C | > 20 |  | 
COc1ccc(-c2c(O)cc(CC(C)C)[nH]c2=O)cc1 | > 20 |  | 
CC(C)Cc1cc(N)c(-c2ccccc2)c(=O)[nH]1 | > 20 |  | 
CC(C)Cc1cc(O)c(C2CCCCC2)c(=O)[nH]1 | > 20 |  | 
CN(C)Cc1cc(O)c(-c2ccccc2)c(=O)[nH]1 | > 20 | 671 (≈ 164 µg/mL) | 
CC(C)Cc1ccc(-c2ccccc2)c(=O)[nH]1 | > 20 |  | 
CC(C)Cc1cc(O)c(-c2ccccc2)c(=O)n1Cc1ccccc1 | > 20 |  | 
CC(C)Cc1cc(NCc2ccccc2)c(-c2ccccc2)c(=O)[nH]1 | > 20 |  | 
CC(C)Cc1cc(O)c(-c2ccccc2Cl)c(=O)[nH]1 | 3.32 (≈ 0.922 µg/mL) |  | 
COc1nc(CC(C)C)cc(O)c1-c1ccccc1 | > 20 |  | 
COc1nc2ccc(Br)cc2cc1[C@@H](c1ccccc1)[C@@](O)(CCN(C)C)c1cccc2ccccc12 [BEDAQUILINE] | 0.05 (≈ 0.0278 µg/mL) |  | 
CC(C)Cc1cc(O)c(-c2ccccc2F)c(=O)[nH]1 | 6.31 (≈ 1.65 µg/mL) |  | 
CC(C)Cc1nc(O)c(-c2ccccc2)c(=O)[nH]1 | > 20 |  | 
CC(C)Cc1cc(O)c(-c2cccc(F)c2)c(=O)[nH]1 | 2.69 (≈ 0.703 µg/mL) |  | 
CC(C)CCc1cc(O)c(-c2ccccc2)c(=O)[nH]1 | 1.51 (≈ 0.389 µg/mL) | 128 (≈ 32.9 µg/mL) | 
CC(C)Cc1cc(O)c(-c2ccccn2)c(=O)[nH]1 | > 20 |  | 
CC(C)Cc1cc(O)c(-c2ccccc2)c(=O)[nH]1 | 1.54 (≈ 0.375 µg/mL) | 550 (≈ 134 µg/mL) | IC50 [4]: 9.6 µM; microsomal CLint [5]: 22 µL/min/mg; Activity [18]: 0.95 log10CFU; Vd [7]: 0.46 L/kg; IC50 [19]: > 20 µM; IC50 [20]: > 20 µM; Tmax [21]: 0.5 h; half-life [9]: 1.21 h; microsomal CLint [22]: 3.4 µL/min/mg; Cmax [23]: 13.2 µM; IC50 [24]: > 20 µM; F [25]: 55%; CC50 [15]: > 20 µM; microsomal CLint [16]: 20 µL/min/mg; AUC [26]: 27.18 µM·h
O=c1[nH]c(CC2CC2)cc(O)c1-c1ccccc1 | 4.53 (≈ 1.09 µg/mL) | 891 (≈ 215 µg/mL) | 
COc1cccc(-c2c(O)cc(CC(C)C)[nH]c2=O)c1 | > 20 |  | 
O=c1[nH]c(CC2CCCCC2)cc(O)c1-c1ccccc1 | 0.16 (≈ 0.0453 µg/mL) | 24 (≈ 6.8 µg/mL) | 
